Measurements from ChEMBL document CHEMBL1126873, “Inhibitors of acyl-Coa:cholesterol acyltransferase. 4. A novel series of urea ACAT inhibitors as potential hypocholesterolemic agents” (J Med Chem, 1993).

Species: Rattus norvegicus
Test: Percent change in total cholesterol (TC) in cholic acid, cholesterol and peanut oil fed rats
Format: functional
How it was run: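 Rats fed a diet of cholic acid (0.3%), cholesterol (1.5%) and peanut oil (5.5%) received each compound in the diet at 0.05% for one week. Plasma total cholesterol was measured and expressed as percent change from control. Significance versus control was tested.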

| Structure (SMILES) | Change |
| --- | --- |
| Cc1cccc(C(C)C)c1NC(=O)NCC1(c2ccccc2)CCCCC1 | -56% |
| Cc1cccc(C(C)C)c1NC(=O)NCC1(c2ccccc2)CCCC1 | -65% |
| Cc1cccc(C)c1NC(=O)NCC1(c2ccccc2)CCCCC1 | -44% |
| CCc1cccc(C(C)C)c1NC(=O)NCC1(c2ccccc2)CCCC1 | -59% |
| CCc1cccc(C(C)C)c1NC(=O)NCC1(c2ccccc2)CCCCC1 | -70% |
| CC(C)c1cccc(C(C)C)c1NC(=O)NCC1(c2ccccc2)CCCCC1 | -73% |
| CC(C)c1cccc(C(C)C)c1NC(=O)NCC1(c2ccccc2)CCCC1 | -73% |
| CCc1cccc(CC)c1NC(=O)NCC1(c2ccccc2)CCCCC1 | -60% |
| CCc1cccc(CC)c1NC(=O)NCC1(c2ccccc2)CCCC1 | -63% |
| Cc1cccc(C(C)(C)C)c1NC(=O)NCC1(c2ccccc2)CCCCC1 | -51% |
| Cc1cccc(C(C)(C)C)c1NC(=O)NCC1(c2ccccc2)CCCC1 | -61% |

Target: O-acyltransferase (Oryctolagus cuniculus, UniProt G1SFD9)
Test: In vitro inhibition of Acyl coenzyme A:cholesterol acyltransferase using intestinal microsomes isolated from cholesterol fed rabbits
Set-up: species or system Intestine

Chain of O-acyltransferase (G1SFD9 1-524): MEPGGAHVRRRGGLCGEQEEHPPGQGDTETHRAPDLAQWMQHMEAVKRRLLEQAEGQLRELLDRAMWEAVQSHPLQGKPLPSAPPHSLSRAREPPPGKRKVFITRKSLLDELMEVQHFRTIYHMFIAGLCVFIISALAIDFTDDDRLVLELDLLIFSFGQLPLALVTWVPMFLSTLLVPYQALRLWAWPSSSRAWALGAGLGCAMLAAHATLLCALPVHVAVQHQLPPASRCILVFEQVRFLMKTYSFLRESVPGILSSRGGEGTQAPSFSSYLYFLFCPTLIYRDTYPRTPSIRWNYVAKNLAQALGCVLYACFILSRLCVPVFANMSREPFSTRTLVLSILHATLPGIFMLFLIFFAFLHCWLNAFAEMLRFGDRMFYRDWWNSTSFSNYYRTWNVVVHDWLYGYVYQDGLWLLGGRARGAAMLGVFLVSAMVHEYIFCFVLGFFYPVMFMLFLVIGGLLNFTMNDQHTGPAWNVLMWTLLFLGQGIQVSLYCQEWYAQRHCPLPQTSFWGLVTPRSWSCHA

| IC50 | Structure (SMILES) |
| --- | --- |
| 3300 nM | Cc1cc(C)c(NC(=O)NCC2(c3ccccc3)CCCC2)c(C)c1 |
| 77 nM | CC(C)c1cccc(C(C)C)c1NC(=O)NC(C)(C)Cc1ccccc1 |
| 260 nM | CC(C)c1cccc(C(C)C)c1NC(=O)NCC1(c2ccc3ccccc3c2)CCCC1 |
| 26 nM | CC(C)c1cccc(C(C)C)c1NC(=O)NCC(C)(C)c1ccccc1 |
| 190 nM | Cc1cccc(C)c1NC(=O)NCC1(c2ccccc2)CCCC1 |
| 240 nM | O=C(NCC1(c2ccccc2)CCCC1)Nc1c(Cl)cccc1Cl |
| 49 nM | CC(C)c1cccc(C(C)C)c1OC(=O)NCC1(c2ccccc2)CCCC1 |
| 2300 nM | O=C(NCC1(c2ccccc2)CCCCC1)Nc1ccccc1 |
| 97 nM | CC(C)c1cccc(C(C)C)c1NC(=O)NCC1(c2cccnc2)CCCC1 |
| 140 nM | CC(C)c1cccc(C(C)C)c1NC(=O)NCCC(c1ccccc1)c1ccccc1 |
| 1300 nM | O=C(NCC1(c2ccccc2)CCCC1)Nc1ccc(F)cc1F |
| 58 nM | Cc1cccc(C(C)C)c1NC(=O)NCC1(c2ccccc2)CCCCC1 |
| 16 nM | Cc1cccc(C(C)C)c1NC(=O)NCC1(c2ccccc2)CCCC1 |
| 65 nM | CC(C)c1cccc(C(C)C)c1NC(=O)NC1(c2ccccc2)CCCC1 |
| 110 nM | CN(C)c1cccc(N(C)C)c1NC(=O)NCC1(c2ccccc2)CCCC1 |
| 2300 nM | O=C(NCC1(c2ccccc2)CCCCC1)Nc1ccc(I)cc1 |
| 470 nM | Cc1ccc(C)c(NC(=O)NCC2(c3ccccc3)CCCCC2)c1 |
| 2500 nM | COc1cccc(NC(=O)NCC2(c3ccccc3)CCCCC2)c1 |
| 160 nM | CC(C)c1cccc(C(C)C)c1NC(=O)NCC(c1ccccc1)C(C)(C)C (configuration not stated) |
| 120 nM | Cc1cccc(C)c1NC(=O)NCC1(c2ccccc2)CCCCC1 |
| 25 nM | CCc1cccc(C(C)C)c1NC(=O)NCC1(c2ccccc2)CCCC1 |
| 18 nM | CC(C)c1cccc(C(C)C)c1NC(=O)NCC1(c2ccccc2)CC1 |
| 1500 nM | CC(C)c1ccc(NC(=O)NCC2(c3ccccc3)CCCCC2)cc1 |
| 2800 nM | Cc1cccc(NC(=O)NCC2(c3ccccc3)CCCCC2)c1 |

| IC50 | Structure (SMILES) |
| --- | --- |
| 5500 nM | Cc1ccc(NC(=O)NCC2(c3ccccc3)CCCCC2)c(C)c1 |
| 180 nM | CC(C)c1cccc(C(C)C)c1NS(=O)(=O)NCC1(c2ccccc2)CCCC1 |
| 20 nM | CCc1cccc(C(C)C)c1NC(=O)NCC1(c2ccccc2)CCCCC1 |
| 360 nM | CC(C)c1cccc(C(C)C)c1NC(=O)NCc1ccccc1 |
| 4500 nM | Cc1ccc(NC(=O)NCC2(c3ccccc3)CCCCC2)cc1 |
| 21 nM | CC(C)c1cccc(C(C)C)c1NC(=O)NCC1(c2ccccc2)CCCCC1 |
| 28 nM | CC(C)c1cccc(C(C)C)c1NC(=O)NCC1(c2ccccc2)CCC1 |
| 191 nM | CC(C)c1cccc(C(C)C)c1NC(=O)NCCCc1ccccc1 |
| 30 nM | CCCC(CCC)(CNC(=O)Nc1c(C(C)C)cccc1C(C)C)c1ccccc1 |
| 26 nM | CCCCCC(CCCCC)(CNC(=O)Nc1c(C(C)C)cccc1C(C)C)c1ccccc1 |
| 30 nM | CCCCC(CCCC)(CNC(=O)Nc1c(C(C)C)cccc1C(C)C)c1ccccc1 |
| 1300 nM | O=C(NCC1(c2ccccc2)CCCCC1)Nc1cccc(Cl)c1Cl |
| 4900 nM | COc1ccc(NC(=O)NCC2(c3ccccc3)CCCCC2)cc1 |
| 17 nM | CC(C)c1cccc(C(C)C)c1NC(=O)NCC1(c2ccccc2)CCCC1 |
| 39 nM | CC(C)c1cccc(C(C)C)c1NC(=O)NCCc1ccc2ccccc2c1 |
| 27 nM | CC(C)c1cccc(C(C)C)c1NC(=O)NCC1c2ccccc2-c2ccccc21 |
| 850 nM | CC(C)c1cccc(C(C)C)c1NC(=O)NC1CCCc2ccccc21 (configuration not stated) |
| 51 nM | CCc1cccc(CC)c1NC(=O)NCC1(c2ccccc2)CCCCC1 |
| 120 nM | CCCCCCC(CCCCCC)(CNC(=O)Nc1c(C(C)C)cccc1C(C)C)c1ccccc1 |
| 10000 nM | CC(C)c1cccc(C(C)C)c1NC(=NC#N)NCC1(c2ccccc2)CCCC1 |
| 270 nM | COc1ccccc1NC(=O)NCC1(c2ccccc2)CCCCC1 |
| 31 nM | CC(C)c1cccc(C(C)C)c1NC(=O)NC(Cc1ccccc1)c1ccccc1 (configuration not stated) |
| 640 nM | Cc1ccccc1NC(=O)NCC1(c2ccccc2)CCCCC1 |
| 1400 nM | COc1cc(OC)c(NC(=O)NCC2(c3ccccc3)CCCC2)c(OC)c1 |

| IC50 | Structure (SMILES) |
| --- | --- |
| 2330 nM | CC(C)c1cccc(C(C)C)c1NC(=S)NCC1(c2ccccc2)CCCC1 |
| 160 nM | CC(C)c1cccc(C(C)C)c1NC(=O)NC(=O)C1(c2ccccc2)CCCC1 |
| 6100 nM | CCOC(=O)c1ccc(NC(=O)NCC2(c3ccccc3)CCCCC2)cc1 |
| 12000 nM | CC(C)c1cccc(C(C)C)c1N=C(N)NCC1(c2ccccc2)CCCC1 |
| 3800 nM | O=C(NCC1(c2ccccc2)CCCCC1)Nc1ccc(Cl)c(Cl)c1 |
| 56 nM | CCc1cccc(CC)c1NC(=O)NCC1(c2ccccc2)CCCC1 |
| 54 nM | Cc1cccc(C(C)(C)C)c1NC(=O)NCC1(c2ccccc2)CCCCC1 |
| 200 nM | O=C(NCC1(c2ccccc2)CCCCC1)Nc1ccccc1C(F)(F)F |
| 4200 nM | CCOC(=O)c1ccccc1NC(=O)NCC1(c2ccccc2)CCCCC1 |
| 2700 nM | O=C(NCC1(c2ccccc2)CCCCC1)Nc1cc(Cl)ccc1Cl |
| 2200 nM | O=C(NCC1(c2ccccc2)CCCCC1)Nc1ccc(Cl)cc1 |
| 18 nM | Cc1cccc(C(C)(C)C)c1NC(=O)NCC1(c2ccccc2)CCCC1 |
| 390 nM | CC(C)c1ccccc1NC(=O)NCC1(c2ccccc2)CCCCC1 |
| 17 nM | CCC(CC)(CNC(=O)Nc1c(C(C)C)cccc1C(C)C)c1ccccc1 |
| 870 nM | O=C(NCC1(c2ccccc2)CCCC1)Nc1c(F)cc(F)cc1F |
| 18 nM | CC(C)c1cccc(C(C)C)c1NC(=O)NCC1(c2ccsc2)CCCC1 |
| 12 nM | CC(C)c1cccc(C(C)C)c1NC(=O)NCC1(c2cccs2)CCCC1 |
| 2000 nM | CC(C)c1cccc(C(C)C)c1NC(=O)NC1CC1c1ccccc1 (configuration not stated) |
| 34 nM | CC(C)c1cccc(C(C)C)c1NC(=O)NCC1(c2cccc3ccccc23)CCCC1 |
| 960 nM | O=C(NCC1(c2ccccc2)CCCC1)Nc1c(Cl)cc(Cl)cc1Cl |
| 88 nM | CC(C)c1cccc(C(C)C)c1NC(=O)NCCc1ccccc1 |
| 41 nM | CC(C)c1cccc(C(C)C)c1NC(=O)NCCc1cccc2ccccc12 |
| 910 nM | CC(C)c1cccc(C(C)C)c1NC(=O)Nc1ccccc1 |
